Test results taken from ChEMBL document CHEMBL1649455, “Antimicrobial susceptibility and mechanisms of resistance in Shigella and Salmonella isolates from children under five years of age with diarrhea in rural Mozambique” (2009).

Key:
[1] = system: Shigella flexneri; assay: Antimicrobial activity against Shigella flexneri assessed as resistant isolates by disk diffusion method; assay type: functional
Outline: (§1)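 Isolates came from rectal swabs of children under five seen at MDH between July 2001 and July 2003. There were 109 Shigella and 40 Salmonella. Swabs were cultured on MacConkey, Salmonella-Shigella and XLD agars. Identity was confirmed biochemically and by API-20E. Shigella serogroups were assigned by slide agglutination. Salmonella serotypes were assigned with somatic and flagellar antisera.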

[2] = system: Shigella sonnei; assay: Antimicrobial activity against Shigella sonnei assessed as resistant isolates by disk diffusion method; assay type: functional; outline: as §1
[3] = Antimicrobial activity against Salmonella enterica serovar Infantis assessed as resistant isolates by disk diffusion method; assay type: functional, Salmonella enterica subsp. enterica serovar Infantis; outline: as §1
[4] = system: Salmonella typhimurium; assay: Antimicrobial activity against Salmonella enterica serovar Typhimurium assessed as resistant isolates by disk diffusion method; assay type: functional, Salmonella enterica subsp. enterica serovar Typhimurium; outline: as §1
[5] = Antimicrobial activity against Salmonella enterica serovar Virchow assessed as resistant isolates by disk diffusion method; assay type: functional, Salmonella enterica subsp. enterica serovar Virchow; outline: as §1
[6] = system: Salmonella enterica; assay: Antimicrobial activity against Salmonella enterica clinical isolates assessed as resistant isolates by disk diffusion method; assay type: functional; outline: as §1
[7] = system: Shigella flexneri; assay: Antimicrobial activity against Shigella flexneri harboring cmlA-like gene assessed as resistant isolates by disk diffusion method; assay type: functional
[8] = system: Shigella flexneri; assay: Antimicrobial activity against Shigella flexneri harboring floR-like gene assessed as resistant isolates by disk diffusion method; assay type: functional
Outline: (§2)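 Resistance genes were sought by PCR in isolates fully resistant to the matching antibiotic. One colony was boiled 10 min in water to make template. PCR used […] each primer, 0.4 mM dNTPs and Taq, for 30 cycles of 94°C 1 min, primer-specific annealing 1 min and 72°C 1 min, then 72°C for 10 min. Products were run on 1.5% agarose gels with ethidium bromide.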

[9] = system: Shigella flexneri; assay: Antimicrobial activity against Shigella flexneri harboring CAT gene assessed as resistant isolates by disk diffusion method; assay type: functional
[10] = system: Salmonella sp.; assay: Antimicrobial activity against Salmonella spp. harboring cmlA-like gene assessed as resistant isolates by disk diffusion method; assay type: functional
[11] = system: Salmonella sp.; assay: Antimicrobial activity against Salmonella spp. harboring floR-like gene assessed as resistant isolates by disk diffusion method; assay type: functional
[12] = system: Salmonella sp.; assay: Antimicrobial activity against Salmonella spp. harboring CAT gene assessed as resistant isolates by disk diffusion method; assay type: functional
[13] = system: Shigella flexneri; assay: Antimicrobial activity against Shigella flexneri harboring tetA gene assessed as resistant isolates by disk diffusion method; assay type: functional
[14] = system: Shigella flexneri; assay: Antimicrobial activity against Shigella flexneri harboring tetB gene assessed as resistant isolates by disk diffusion method; assay type: functional
[15] = system: Shigella flexneri; assay: Antimicrobial activity against Shigella flexneri harboring tetG gene assessed as resistant isolates by disk diffusion method; assay type: functional; outline: as §2
[16] = system: Shigella sonnei; assay: Antimicrobial activity against Shigella sonnei harboring tetA gene assessed as resistant isolates by disk diffusion method; assay type: functional
[17] = system: Shigella sonnei; assay: Antimicrobial activity against Shigella sonnei harboring tetB gene assessed as resistant isolates by disk diffusion method; assay type: functional; outline: as §2
[18] = system: Shigella sonnei; assay: Antimicrobial activity against Shigella sonnei harboring tetG gene assessed as resistant isolates by disk diffusion method; assay type: functional; outline: as §2
[19] = system: Salmonella sp.; assay: Antimicrobial activity against Salmonella spp. harboring tetA gene assessed as resistant isolates by disk diffusion method; assay type: functional
[20] = system: Salmonella sp.; assay: Antimicrobial activity against Salmonella spp. harboring tetB gene assessed as resistant isolates by disk diffusion method; assay type: functional
[21] = system: Salmonella sp.; assay: Antimicrobial activity against Salmonella spp. harboring tetG gene assessed as resistant isolates by disk diffusion method; assay type: functional
[22] = system: Shigella flexneri; assay: Antimicrobial activity against Shigella flexneri harboring oxa-1-like gene assessed as resistant isolates by disk diffusion method; assay type: functional; outline: as §2
[23] = system: Shigella flexneri; assay: Antimicrobial activity against Shigella flexneri harboring oxa-2-like gene assessed as resistant isolates by disk diffusion method; assay type: functional; outline: as §2
[24] = system: Shigella flexneri; assay: Antimicrobial activity against Shigella flexneri harboring oxa-5-like gene assessed as resistant isolates by disk diffusion method; assay type: functional; outline: as §2
[25] = system: Shigella flexneri; assay: Antimicrobial activity against Shigella flexneri harboring tem-like gene assessed as resistant isolates by disk diffusion method; assay type: functional
[26] = system: Shigella flexneri; assay: Antimicrobial activity against Shigella flexneri harboring shv-like gene assessed as resistant isolates by disk diffusion method; assay type: functional
[27] = system: Shigella flexneri; assay: Antimicrobial activity against Shigella flexneri harboring carb-like gene assessed as resistant isolates by disk diffusion method; assay type: functional; outline: as §2
[28] = system: Salmonella sp.; assay: Antimicrobial activity against Salmonella spp. harboring oxa-1-like gene assessed as resistant isolates by disk diffusion method; assay type: functional; outline: as §2
[29] = system: Salmonella sp.; assay: Antimicrobial activity against Salmonella spp. harboring oxa-2-like gene assessed as resistant isolates by disk diffusion method; assay type: functional
[30] = system: Salmonella sp.; assay: Antimicrobial activity against Salmonella spp. harboring oxa-5-like gene assessed as resistant isolates by disk diffusion method; assay type: functional; outline: as §2
[31] = system: Salmonella sp.; assay: Antimicrobial activity against Salmonella spp. harboring tem-like gene assessed as resistant isolates by disk diffusion method; assay type: functional
[32] = system: Salmonella sp.; assay: Antimicrobial activity against Salmonella spp. harboring shv-like gene assessed as resistant isolates by disk diffusion method; assay type: functional; outline: as §2
[33] = system: Salmonella sp.; assay: Antimicrobial activity against Salmonella spp. harboring carb-like gene assessed as resistant isolates by disk diffusion method; assay type: functional; outline: as §2

Which Activity [1] does the source give for O=C(N[C@H](CO)[C@H](O)c1ccc([N+](=O)[O-])cc1)C(Cl)Cl [CHLORAMPHENICOL] here?
The Activity was 61%.

What about the Activity [2] of the same compound?
The Activity was 0%.

What about the Activity [3] of the same compound?
Its Activity is 0%.

What about the Activity [4] of the same compound?
Its Activity is 22%.

And the Activity [5]?
The Activity was 0%.

And the Activity [6]?
The Activity was 25%.

And the Activity [7]?
Its Activity is 2%.

What about the Activity [8] of the same compound?
The Activity was 0%.

And the Activity [9]?
The Activity was 89%.

And the Activity [10]?
Its Activity is 33%.

What about the Activity [11] of the same compound?
Its Activity is 83%.

And the Activity [12]?
Its Activity is 67%.

With CN(C)[C@@H]1C(O)=C(C(N)=O)C(=O)[C@@]2(O)C(O)=C3C(=O)c4c(O)cccc4[C@@](C)(O)[C@H]3C[C@@H]12 [TETRACYCLINE] as the compound, how does the Activity [1] read?
The Activity was 64%.

And the Activity [2]?
Its Activity is 93%.

And the Activity [3]?
Its Activity is 0%.

And the Activity [4]?
Its Activity is 0%.

What about the Activity [5] of the same compound?
The Activity was 0%.

And the Activity [6]?
Its Activity is 25%.

What about the Activity [13] of the same compound?
Its Activity is 2%.

And the Activity [14]?
The Activity was 98%.

What about the Activity [15] of the same compound?
Its Activity is 22%.

What about the Activity [16] of the same compound?
The Activity was 71%.

And the Activity [17]?
Its Activity is 0%.

And the Activity [18]?
Its Activity is 36%.

What about the Activity [19] of the same compound?
The Activity was 33%.

What about the Activity [20] of the same compound?
Its Activity is 0%.

What about the Activity [21] of the same compound?
The Activity was 0%.

For CC1(C)S[C@@H]2[C@H](NC(=O)[C@H](N)c3ccccc3)C(=O)N2[C@H]1C(=O)O [AMPICILLIN], which Activity [1] is on record?
The Activity was 66%.

What about the Activity [2] of the same compound?
The Activity was 0%.

And the Activity [3]?
The Activity was 0%.

And the Activity [4]?
The Activity was 67%.

What about the Activity [5] of the same compound?
Its Activity is 0%.

What about the Activity [6] of the same compound?
The Activity was 25%.

What about the Activity [22] of the same compound?
The Activity was 90%.

What about the Activity [23] of the same compound?
Its Activity is 5%.

And the Activity [24]?
The Activity was 2%.

What about the Activity [25] of the same compound?
The Activity was 5%.

What about the Activity [26] of the same compound?
Its Activity is 2%.

What about the Activity [27] of the same compound?
The Activity was 0%.

And the Activity [28]?
Its Activity is 0%.

What about the Activity [29] of the same compound?
The Activity was 0%.

What about the Activity [30] of the same compound?
Its Activity is 20%.

And the Activity [31]?
The Activity was 70%.

What about the Activity [32] of the same compound?
Its Activity is 0%.

And the Activity [33]?
Its Activity is 0%.
